Assay results taken from ChEMBL document CHEMBL1132358, “Virtual combinatorial syntheses and computational screening of new potential anti-herpes compounds” (J Med Chem, 1999).

system: Vero; assay: Anti-Herpes simplex virus type-1 activity in vero cells using plaque inhibition assay; format: functional, cell-based, Chlorocebus sabaeus; settings: Chlorocebus sabaeus, Vero
Summary of the method: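 Plaque-reduction assay with HSV-1 McIntyre strain (titrated suspension) on confluent Vero monolayers. Cells infected with 100 PFU in MEM and adsorbed 2 h at 37 °C. Inoculum then replaced with MEM containing 0.2% γ-globulin plus serial concentrations of compound. Untreated infected wells served as CPE controls; CPE completed 1–2 days post-infection. Result given as IC50.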

In order of falling IC50:
1. O=C(O)c1n[nH]nc1C(=O)O  5000 nM
2. O=c1ccn([C@H]2C[C@H](O)[C@@H](CO)O2)c(=O)[nH]1 [DEOXYURIDINE]  2200 nM
3. O=C(O)C1=C(C(=O)Oc2ccc(F)c(F)c2F)CCC1  1800 nM
4. O=C1NC(=O)C([N+](=O)[O-])C(=O)N1  1700 nM
5. O=C(O)C1=C(C(=O)Oc2ccc(F)cc2F)CCC1  1400 nM
6. O=C(O)CCC(=O)O [SUCCINIC ACID]  1300 nM
7. Cc1noc(C)c1[N+](=O)[O-]  900 nM
8. O=C1CN(/N=C/c2ccc([N+](=O)[O-])o2)C(=O)N1 [NITROFURANTOIN]  900 nM
9. O=C(O)C1=C(C(=O)Nc2ccc(F)c(F)c2F)CCC1  900 nM
10. O=C(O)C1=C(C(=O)Nc2c(F)cccc2F)CCC1  900 nM
11. O=C(O)C1=C(C(=O)Nc2cccc(F)c2F)CCC1  900 nM
12. O=C(CN1CCNCC1)N1CCCC1  600 nM
13. OC[C@H]1O[C@@H](n2cnc3cncnc32)[C@H](O)[C@@H]1O [NEBULARINE]  600 nM
14. Nc1ncnc2c1ncn2[C@@H]1O[C@H](CO)C[C@H]1O [CORDYCEPIN]  500 nM
15. O=C(O)CCCCC(=O)O [ADIPIC ACID]  400 nM
16. Cc1cn([C@H]2C[C@H](O)[C@@H](CO)O2)c(=O)[nH]c1=O [DOXRIBTIMINE]  400 nM
17. O=c1[nH]cnc2c1ncn2[C@@H]1O[C@H](CO)[C@@H](O)[C@H]1O [INOSINE]  230 nM
18. Nc1nc(N)c2nc(CO)cnc2n1  160 nM
19. Cc1cc(=O)oc2cc(OCC(=O)O)ccc12  70 nM
20. Cc1cn([C@@H]2O[C@H](CO)[C@@H](O)[C@H]2O)c(=O)nc1N  60 nM

same assay, conditions: vero

`Cc1cn([C@H]2C[C@H](O)[C@@H](CO)O2)c(=O)[nH]c1=O` [DOXRIBTIMINE] was tested, and the IC50 was 300 nM.
